The nature of data set [1]: Cmax in C57BL/6 mouse at 40 mg/kg, po. Type of data set: ADME, organism-based. The arrangement: dose 40 mg/kg, route oral. As to conditions: in vivo. In a few lines: (§1)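 Female C57BL/6 mice, single 40 mg/kg oral gavage; three mice per time point; plasma at 30 min to 24 h, LC-MS; noncompartmental parameters reported as means.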
Data set [2] can be described thus: AUC (0 to infinity) in C57BL/6 mouse at 40 mg/kg, po. It is filed as ADME, organism-based. The arrangement: dose 40 mg/kg, route oral, time infinity. As to conditions: plasma.
Data set [3] in a line: Tmax in C57BL/6 mouse at 40 mg/kg, po. As to conditions: in vivo. Type of data set: ADME, organism-based. The arrangement: dose 40 mg/kg, route oral. The essentials: as §1
A short description of data set [4]: Oral bioavailability in Sprague-Dawley rat at 20 mg/kg. The settings on record: in vivo. Type of data set: ADME, organism-based.
Data set [5] is described as follows: Elimination half life in Sprague-Dawley rat at 5 mg/kg, iv. It is filed as ADME, organism-based. Also noted: dose 5 mg/kg, route intravenous. As to conditions: in vivo, read-out: beta t1/2 (converted). In a few lines:
(§2)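 Male Sprague-Dawley rats (n = 3), single 5 mg/kg iv dose as solution in PEG300/DMSO 50:50; plasma sampled 0.083–24 h, LC-MS bioanalysis; noncompartmental analysis, means.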

A short description of data set [6]: Clearance in Sprague-Dawley rat at 5 mg/kg, iv. The arrangement: dose 5 mg/kg, route intravenous. Type of data set: ADME, organism-based. The settings on record: in vivo. The essentials:
as §2

Data set [7] in a line: Volume of distribution in Sprague-Dawley rat at 5 mg/kg, iv. Type of data set: ADME, organism-based. Also noted: dose 5 mg/kg, route intravenous. As to conditions: in vivo. In a few lines: as §2
The nature of data set [8]: AUC (0 to infinity) in Sprague-Dawley rat at 5 mg/kg, iv. Type of data set: ADME, organism-based. Also noted: time infinity, dose 5 mg/kg, route intravenous. As to conditions: plasma.
Data set [9] in a line: Half life in Sprague-Dawley rat at 20 mg/kg, po. Type of data set: ADME, organism-based. The arrangement: dose 20 mg/kg, route oral. The settings on record: in vivo.
The nature of data set [10]: Tmax in Sprague-Dawley rat at 20 mg/kg, po. It is filed as ADME, organism-based. The arrangement: dose 20 mg/kg, route oral. The settings on record: in vivo.
A short description of data set [11]: Cmax in Sprague-Dawley rat at 20 mg/kg, po. Also noted: dose 20 mg/kg, route oral. It is filed as ADME, organism-based. As to conditions: in vivo.
Data set [12] in a line: AUC (0 to infinity) in Sprague-Dawley rat at 20 mg/kg, po. It is filed as ADME, organism-based. The settings on record: plasma. The arrangement: time infinity, dose 20 mg/kg, route oral.
Data set [13] is described as follows: Permeability across basolateral to apical side in human Caco2 cells incubated for 1 hr at 37 degC by HPLC-MS/MS method. Type of data set: ADME, cell-based. The settings on record: Caco-2. (In general: Caco-2 monolayers are a common model of the intestinal barrier.)
A short description of data set [14]: Permeability across apical to basolateral side in human Caco2 cells incubated for 1 hr at 37 degC by HPLC-MS/MS method. It is filed as ADME, cell-based. As to conditions: Caco-2. In a few lines: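 TC7 (Caco-2 subclone) monolayer; 10 μM compound in 1% DMSO in HBSS-MES pH 6.5 on apical donor side, basolateral receiver pH 7.4; shaken 1 h at 37 °C; receiver sampled, HPLC-MS/MS; duplicate means.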

A short description of data set [15]: Protein binding in human plasma at 10 uM incubated for 8 hrs at 37 degC by equilibrium dialysis method. Type of data set: ADME, cell-free. As to conditions: read-out: PPB (converted). The essentials: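 Equilibrium dialysis: 10 μM compound in 1% DMSO in human plasma vs 0.05 M phosphate buffer pH 7.5 across 12–14 K cutoff membrane, at least 8 h at 37 °C; HPLC-photodiode detection at 230 nm; duplicate means.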
Background: In equilibrium dialysis free small molecules cross a membrane that holds back macromolecules.

Data set [16] is described as follows: Metabolic stability in human liver microsomes assessed as parent compound remaining at 1 uM incubated for 1 hr by HPLC-MS/MS method. It is filed as ADME, Microsome. As to conditions: read-out: Stability. In a few lines:
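Pooled mixed-gender human liver microsomes (0.3 mg/mL protein), 1 μM compound with NADP-regenerating system in phosphate buffer pH 7.4, 1 h at 37 °C; parent measured at start and end by HPLC-MS/MS; duplicate means.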

A short description of data set [17]: Solubility in simulated gastric fluid at pH 1.5 by HPLC method. Type of data set: physicochemical. In a few lines: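 Compound at 200 μM final in 2% DMSO in simulated gastric fluid, shaken 24 h at room temperature; HPLC-photodiode array detection at 230 nm; duplicate means.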
Data set [18] in a line: Solubility in simulated intestinal fluid at pH 7.6 by HPLC method. Type of data set: physicochemical. The essentials: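 Simulated intestinal fluid medium; each analogue 200 μM final in 2% DMSO, shaken 24 h at room temperature, then HPLC with photodiode array read at 230 nm; duplicate, means given.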
For data set [19], the system named is Vero. Description: Cytotoxicity against african green monkey Vero cells. Type of data set: cell-based, Chlorocebus sabaeus. The settings on record: Chlorocebus sabaeus, Vero; read-out: IC50.
Data set [20] deals with Mycobacterium tuberculosis. Description: Antitubercular activity against non-replicating Mycobacterium tuberculosis H37Rv incubated for 10 days by LORA method. It is filed as functional. The settings on record: 240 h. The essentials: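 H37Rv carrying pFCA-luxAB was adapted to low oxygen by gradual self-depletion in a sealed, slowly stirred flask. It was then exposed to compounds for 10 days under anaerobic conditions. Cultures recovered for 28 h in ambient oxygen before n-decanal substrate was added and luminescence read. MIC was the lowest concentration giving a 90% reduction in luminescence versus untreated controls.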

The test system of data set [21] is Mycobacterium tuberculosis. Nature of the data set: Antitubercular activity against Mycobacterium tuberculosis H37Rv incubated at 37 degC for 14 days in presence of 40% human serum by microplate alamar blue assay. It is filed as functional. As to conditions: 336 h. In a few lines: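 This is the MABA run in 7H9 broth containing 40% human serum. Compounds were 2-fold serially diluted, and wells were inoculated with H37Rv at 2 × 10⁵ CFU/mL. Incubation was at 37 °C for 14 days, then Alamar Blue was added. MIC was the lowest concentration preventing the blue-to-pink colour change.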
A general note: Alamar Blue is a resazurin reagent that responds to reducing activity.

The test system of data set [22] is Mycobacterium tuberculosis. Nature of the data set: Antitubercular activity against Mycobacterium tuberculosis H37Rv incubated at 37 degC for 7 days by microplate alamar blue assay. It is filed as functional. As to conditions: Mycobacterium tuberculosis, H37Rv, 168 h. The essentials: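 Mtb H37Rv was grown in 7H9 broth with glycerol, Casitone, 10% OADC and 0.05% Tween 80 to OD600 0.4. Compounds were 2-fold serially diluted from DMSO stocks in 7H9, and wells were inoculated at 2 × 10⁵ CFU/mL. After 7 days at 37 °C, Alamar Blue was added and read after a further 24 h. MIC was the lowest concentration preventing the blue-to-pink change.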

Data set [23] in a line: Aqueous solubility in PBS buffer at pH 7.4 by HPLC method. Type of data set: physicochemical. The settings on record: PBS buffer, read-out: solubility. In a few lines:
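Compound at 200 μM final in 2% DMSO in PBS pH 7.4, shaken 24 h at room temperature; quantified by HPLC with photodiode array detection at 230 nm; duplicate, mean reported.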

Data set [24] can be described thus: Efflux ratio in human Caco2 cells incubated for 1 hr at 37 degC by HPLC-MS/MS method. It is filed as ADME, cell-based. The settings on record: Caco-2.

Structures are written as SMILES. ≈ marks a conversion by molar mass, not a printed value. Some results are limits rather than exact numbers.

Here are results for one compound from ChEMBL document CHEMBL2346548, “Design, synthesis, and structure-activity relationship studies of tryptanthrins as antitubercular agents” (J Nat Prod, 2013).

Usually Cmax stands for the peak of the concentration-time curve. One may read the AUC(0-inf) as the area under the concentration-time curve extrapolated to infinity. The Tmax is the time at which the peak concentration occurs. The bioavailability is the share of a dose that reaches the circulation, judged against a reference dose that is usually intravenous. In general, clearance refers to the rate of elimination divided by the concentration. In general, Vd refers to the apparent volume that relates the amount in the body to the concentration in plasma or blood. Broadly, the Papp B→A is the apparent permeability from the basolateral to the apical side of a cell layer. As usually defined, the Papp A→B is how fast a substance crosses the layer from the apical side. For orientation: solubility means the dissolved amount per volume that the medium holds. In general, IC50 refers to the concentration at which inhibition is half-maximal. One may read the MIC90 as the lowest concentration that inhibits either 90% of growth or 90% of the strains tested, depending on the study. As usually defined, the MIC is the smallest concentration in the dilution series that meets the test's criterion for growth inhibition. Usually efflux ratio stands for a quotient of directional permeabilities that is used to spot active efflux.

For the compound `O=C1c2cc(C(=O)N3CCCCC3)ccc2-n2c1nc1ccccc1c2=O`, the figures for the Cmax in data set [1] and in data set [11] were 112 ng/mL and 30 ng/mL, respectively. For the same compound, the AUC(0-inf) is 1300 ng·h/mL in [2], 1070 ng·h/mL in data set [8] and 140 ng·h/mL in data set [12]. For the same compound, the Tmax in [3] stood at 2 h; in data set [10], 1 h. This compound displayed a bioavailability in data set [4] of 3.16%. In addition, the half-life is 0.88 h in data set [5] and 7.34 h in data set [9]. Also, in [6], the clearance was 81 mL/min/kg. The same compound yielded a Vd in [7] of 6.21 L/kg. This compound registered a Papp B→A at 1 h in data set [13] of 26 ×10⁻⁶ cm/s. The Papp A→B at 1 h in data set [14] turned out to be 59.9 ×10⁻⁶ cm/s. Besides, in data set [15], the fraction unbound at 8 h, 10 µM is 0.011. The remaining at 1 h, 1 µM in [16] worked out at 105%. For the same compound, the solubility in data set [17] was 10.2 µM (≈ 3.67 µg/mL); in data set [18], 27.5 µM (≈ 9.88 µg/mL); in data set [23] it was 16.3 µM (≈ 5.86 µg/mL). Besides, in data set [19], the IC50 is > 10 µg/mL. In addition, the MIC90 in data set [20] is > 10 µg/mL. The MIC in data set [21] was determined as 2 µg/mL; in data set [22] it was 0.25 µg/mL (≈ 0.696 µM). In data set [24], the efflux ratio at 1 h is > 1.
